The source of these data is PMC5915676 (Cell chemical biology, 2016).

Numbering of substitutions follows the chain as printed. Entries after “also recorded” stand apart in the source; their conditions may differ. Like-named read-outs stand apart in the source and are kept apart here.

The target in one data set is T1, PHGDH mutant T59A (Homo sapiens, UniProt O43175, T60A).
T1 sequence (O43175 1-533 T60A): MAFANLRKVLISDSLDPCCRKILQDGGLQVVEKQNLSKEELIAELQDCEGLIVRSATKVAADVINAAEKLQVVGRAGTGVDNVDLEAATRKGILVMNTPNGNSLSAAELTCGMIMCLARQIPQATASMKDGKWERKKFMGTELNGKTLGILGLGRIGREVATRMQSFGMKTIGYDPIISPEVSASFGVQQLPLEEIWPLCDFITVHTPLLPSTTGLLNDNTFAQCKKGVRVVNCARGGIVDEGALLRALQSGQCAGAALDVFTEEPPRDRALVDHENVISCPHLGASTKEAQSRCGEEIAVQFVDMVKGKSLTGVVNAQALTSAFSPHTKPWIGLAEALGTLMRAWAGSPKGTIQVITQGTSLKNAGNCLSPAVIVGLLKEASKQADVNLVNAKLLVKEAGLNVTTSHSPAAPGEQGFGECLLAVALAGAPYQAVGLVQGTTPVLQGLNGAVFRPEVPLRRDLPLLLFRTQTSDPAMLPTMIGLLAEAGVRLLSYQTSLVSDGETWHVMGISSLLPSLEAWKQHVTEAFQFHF
Description: PHGDH enzyme assay, mutant T59A. Type of data set: biochemical. The following applies: read-out: IC50, PHGDH enzyme inhibition. Summed up: (§1)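 Point mutants were made by QuikChange site-directed mutagenesis of pET-21a(+) wild-type human PHGDH and sequence-verified. Each was expressed in E. coli and purified like the wild type, then assayed for activity and inhibition in the same PSAT1-coupled PHGDH assay.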

A further data set concerns HCC70 cells. Description: MTT cell viability assay. The conditions noted are these: read-out: EC50, antitumor activity (cell viability), HCC70, 72 h. Type of data set: cell-based, human.
The subject of data set [1] is serine biosynthesis pathway in SKOV3 GFP KO cells. Description: U-13C-glucose stable isotope labeling, LC-HRMS. It is filed as cell-based, human.
In the next data set the target is T2, PHGDH mutant T56AK57A (Homo sapiens, UniProt O43175, K58A/T57A).
T2 sequence (O43175 1-533 T57A/K58A): T1 sequence (O43175 1-533 T60A) with T57A, K58A, A60T
Kind of data set: PHGDH enzyme assay, mutant T56AK57A. Type of data set: biochemical. The conditions noted are these: read-out: IC50, PHGDH enzyme inhibition. Summed up: as §1

Data set [2] has as its system MDA-MB-468 cells. Kind of data set: MTT cell viability assay. It is filed as cell-based, human. The following applies: read-out: EC50, antitumor activity (cell viability), MDA-MB-468, 72 h. (In general: Formazan colour is commonly taken as a measure of viable cells.)
A short description of data set [3]: Body weight of xenograft mice during treatment. Type of data set: in vivo. The conditions noted are these: over the course of the xenograft experiments.
The test system of data set [4] is panel of cancer cell lines along with one immortalized human breast epithelial cell line. Kind of data set: MTT cell viability assay, cell line panel. Type of data set: cell-based.
In another data set the test system is MCF-10A cells. Description: MTT cell viability assay. Type of data set: cell-based, human.
The test system of data set [5] is SKOV3 GFP KO control cells. Kind of data set: 6-day proliferation assay. Type of data set: cell-based, human. The following applies: 50 μM PKUMDL-WQ-2201, 6 days. Summed up: (§2)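 SKOV3 control (sgRNA against GFP) and PHGDH knockout cells were used. Knockout was made by lentiCRISPR with an exon 8 sgRNA, puromycin selection and single-cell clones, and was western-validated. Cells were grown in RPMI-1640 with 10% FBS and plated at 10,000 cells/well in triplicate. After 24 h they received DMSO or compound, and viable cells were counted daily for 6 days by trypan-blue exclusion on a hemocytometer. Data are mean ± SEM, n=3 biological replicates, two-tailed Student's t-test.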

The test system of a further data set is MDA-MB-231 xenografts. Description: MDA-MB-231 xenograft mouse model. It is filed as in vivo, NOD.CB17 Scid/J mice. The conditions noted are these: 20 mg/kg/day IP.
The subject of another data set is SKOV3 PHGDH KO cells. Description: 6-day proliferation assay. The following applies: 50 μM PKUMDL-WQ-2201, 6 days. It is filed as cell-based, human. Summed up: as §2
The next data set relates to MCF-7 cells. Kind of data set: MTT cell viability assay. Type of data set: cell-based, human. The conditions noted are these: read-out: EC50 (cell viability), MCF-7, 72 h.
A further data set deals with MDA-MB-468 xenografts. Kind of data set: MDA-MB-468 xenograft mouse model. Type of data set: in vivo, NOD.CB17 Scid/J mice. The following applies: 20, 10 and 5 mg/kg/day IP, 30 days of drug delivery, vs vehicle.
For a further data set, the system named is MDA-MB-231 cells. Kind of data set: MTT cell viability assay. Type of data set: cell-based, human. The following applies: read-out: EC50 (cell viability), MDA-MB-231, 72 h.
For a further data set, the target named is T3, PHGDH (Homo sapiens, UniProt O43175).
T3 sequence (O43175 1-533): T1 sequence (O43175 1-533 T60A) with A60T
Kind of data set: PHGDH enzyme assay coupled with PSAT1 reaction. Type of data set: biochemical. Summed up:
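Full-length human PHGDH and PSAT1 were His-purified from E. coli BL21(DE3) (pET21a(+)) by Ni-NTA then gel filtration. PHGDH activity was measured coupled to the upstream PSAT1 reaction. For cofactor competition, enzyme was preincubated 10 min at 25°C with NADH and compound, and Pser was added to start the reaction. For combinations, fixed first-compound levels (0–200 μM) were mixed with second-compound series (0–200 μM) and preincubated with enzyme.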

The next data set has as its system ZR-75-1 cells. Kind of data set: MTT cell viability assay. It is filed as cell-based, human. The conditions noted are these: selectivity, PHGDH amplified vs non-dependent line.
For data set [6] the following is noted: ref Mullarky et al., 2016; cited from earlier work.
In data set [7] the test system is MDA-MB-468 cells. The following applies: 30 μM, ref Mullarky et al., 2016, cited from earlier work.
The mark [8] stands for this setting: 37 μM PKUMDL-WQ-2101, 291 μM PKUMDL-WQ-2201, 24 h treatment.

Broadly, the IC50 is the midpoint of a concentration-inhibition curve. For orientation: EC50 means the concentration at which the effect is half-maximal.

Consider `CCNC(=S)N/N=C/c1ccc(-c2ccc(C(=O)O)c(Cl)c2)o1` [PKUMDL-WQ-2201], for which the half-inhibitory concentration (IC50) at PHGDH mutant T59A is 69 ± 40 µM; at PHGDH mutant T56AK57A, greater than 300 µM; on PHGDH (read-out: IC50, PHGDH enzyme inhibition, WT PHGDH), 35.7 ± 8.6 µM. Besides, the EC50 is 10 µM with HCC70 cells; 6.9 µM in the data set on MDA-MB-468 cells [2]; less than 10 µM in data set [4] (read-out: EC50 in PHGDH amplified breast cancer cells, serine-replete media); greater than 200 µM in the data set on MCF-7 cells; greater than 200 µM in the data set with MDA-MB-231 cells. In data set [1] (setting [8]), the “m+2, m+6 and m+7 glucose labeling in UTP and ATP” value was “decreases”. Also, in data set [1] (setting [8]), the “m+2 glucose incorporation into glutathione” value is listed as “decreases in m+2”. Moreover, in data set [1] (about IC50 (37 μM PKUMDL-WQ-2101, 291 μM PKUMDL-WQ-2201), 24 h treatment), the “reduction of glucose incorporation into serine and glycine” value is reported as “more than 50%”. In data set [3], the “body weight (tolerability)” value is reported as “able to maintain normal body weight”. Also, the “bioactivity in the other three PHGDH non-amplified breast cancer cell lines” value in [4] (lines other than ZR-75-1) was “No bioactivities”. Besides, in the data set with MCF-10A cells, the cytotoxic effects result is “weak cytotoxic effects”. Besides, the values for the cell growth entry (in [5]; in the data set with SKOV3 PHGDH KO cells) were “suppressed” and “remained unaffected”, respectively. In addition, the tumor growth entry in the data set with MDA-MB-231 xenografts is “neither PKUMDL-WQ-2101 nor PKUMDL-WQ-2201 affected tumor growth”; with MDA-MB-468 xenografts it was “substantial inhibitory effects; also recorded: significantly suppressed the growth of tumors”. Further, the “combination effect on PHGDH inhibition (Combination Index)” value at PHGDH (PKUMDL-WQ-2101 kept at 25 μM, PKUMDL-WQ-2201 1 to 200 μM) was “synergistic interactions”; on PHGDH (PKUMDL-WQ-2202 kept at 25 μM, PKUMDL-WQ-2201 varied) it was “antagonism”. Also, the “competition with cofactor NADH” value on PHGDH (compound 50 μM, NADH 5 to 40 μM) is reported as “did not bound in the cofactor site”. For the same compound, the “fold more active in MDA-MB-468 and HCC70 than in ZR-75-1” value in the data set on ZR-75-1 cells is given as 13- to 18 fold.
Consider CBR-5884, for which the “stability in mouse plasma” value in data set [6] is listed as “unstable in mouse plasma”. For the same compound, the “inhibition of growth of MDA-MB-468 cells” value with MDA-MB-468 cells [7] (serine-deplete media) was 80% to 90%; with MDA-MB-468 cells [7] (serine-replete media), 35% to 60%.
